Measurements as given in ChEMBL document CHEMBL1125840, “Antimalarial polyamine analogues” (J Med Chem, 1991).

What was measured:
Plasmodium berghei [1] = assay: In vivo antimalarial activity against Plasmodium berghei in mice (Mus musculus) as maximum dose tolerated; type: functional
Summary of the method: (§1)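 Peters 4-day suppression test, mice in groups of five, P. berghei given intravenously. DFMO 2% in drinking water for four nights (Mon-Thu), starting about 4-6 h after infection. Analogues given intraperitoneally at 8:30, 12:30 and 16:30 on three consecutive days (Tue-Thu). Dose reported as highest tolerated, highest tested, or giving maximum response. Cures judged as survival beyond 4 months with parasite-free Giemsa blood smears.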

Plasmodium falciparum = assay: In vitro antimalarial activity against Plasmodium falciparum; type: functional, organism-based
Summary of the method: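 P. falciparum clone D6 (Sierra Leone strain) grown in human O+ erythrocytes, 1% erythrocyte suspension, starting parasitemia about 0.5%. Analogues dissolved in culture medium and filter-sterilized. After 24 h of exposure, [3H]hypoxanthine (1 µCi) was added and its incorporation measured after a further 18-24 h. IC50 is the concentration (µM) inhibiting incorporation by 50%.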

Plasmodium berghei [2] = assay: In vivo antimalarial activity against Plasmodium berghei infected mice (Mus musculus) as cures surviving after 4 months; type: functional
Summary of the method: (§2)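 Standard 4-day suppression test: mice in groups of five infected intravenously with P. berghei; treatment began about 4-6 h after infection. Co-treatment with DFMO as 2% solution in drinking water for four nights, plus analogue given intraperitoneally three times daily (8:30, 12:30, 16:30) on three consecutive days. Cure means survival beyond 4 months with parasite-free Giemsa-stained blood smears on periodic examination.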

Plasmodium berghei [3] = assay: In vivo antimalarial activity against Plasmodium berghei in mice (Mus musculus) as maximum dose tested; type: functional; summary of the method: as §1
Plasmodium berghei [4] = assay: In vivo antimalarial activity against Plasmodium berghei in mice (Mus musculus) as dose required for Emax; type: functional; summary of the method: as §1
Plasmodium berghei [5] = assay: In vivo antimalarial activity as increased survival (%max) against Plasmodium berghei in mice (Mus musculus); type: functional; summary of the method: as §2

Row | SMILES | IC50 (Plasmodium falciparum) [µM] | other results
1 | Cl.Cl.Cl.Cl.Clc1ccc(CNCCCNCCCCCCCCNCCCNCc2ccc(Cl)cc2)cc1 | 0.5 | Dose (Plasmodium berghei [1]): 3 mg/kg; Cured (Plasmodium berghei [2]): 60%
2 | c1ccc(NCCCNCCCCCCCNCCCNc2ccccc2)cc1 | 0.5 | 
3 | Cl.Cl.Cl.Cl.c1ccc(CNCCCNCCCCCCNCCCNCc2ccccc2)cc1 | 5.3 | Dose (Plasmodium berghei [3]): 30 mg/kg
4 | NCCCNCCCCCCCCNCCCN | 1800 | 
5 | CS(=O)(=O)c1ccc(CNCCCNCCCCCCCNCCCNCc2ccc(S(C)(=O)=O)cc2)cc1 | 86 | 
6 | c1cc(CNCCCNCCCCCCCNCCCNCc2ccsc2)cs1 | 3.9 | 
7 | NCCCNCCCCCCCCNCCCNCc1ccccc1 | 64 | 
8 | c1ccc(CNCCCCNCCCCCCCNCCCCNCc2ccccc2)cc1 | 3.2 | 
9 | Cl.Cl.Cl.Cl.c1ccc(CNCCCNCCCCCCCCCNCCCNCc2ccccc2)cc1 | 0.7 | Cured (Plasmodium berghei [2]): 60%; Dose (Plasmodium berghei [4]): 10 mg/kg
10 | Cl.Cl.Cl.Cl.c1ccc(CNCCNCCCCCCCCNCCNCc2ccccc2)cc1 | 0.3 | Max increase (Plasmodium berghei [5]): 45%; Dose (Plasmodium berghei [3]): 30 mg/kg
11 | CC(N)CCNCCCCCCCNCCC(C)N (stereo unspecified) | > 20 | 
12 | c1ccc(CNCCNCCCCCCCNCCNCc2ccccc2)cc1 | 1.4 | 
13 | COc1ccc(CNCCCNCCCCCCCNCCCNCc2ccc(OC)cc2)cc1 | 2.5 | 
14 | c1ccc(CNCCNCCCCCCNCCNCc2ccccc2)cc1 | 4.5 | 
15 | COc1ccc(CNCCCNCCCCCCCCNCCCNCc2ccc(OC)cc2)cc1 | 1.3 | 
16 | c1ccc(CCNCCCNCCCCCCCNCCCNCCc2ccccc2)cc1 | 1.9 | 
17 | Cl.Cl.Cl.Cl.c1ccc(CNCCCNCCCCCCCNCCCNCc2ccccc2)cc1 | 3 | Cured (Plasmodium berghei [2]): 100%; Dose (Plasmodium berghei [4]): 15 mg/kg
18 | Cl.Cl.Cl.Cl.c1ccc(CNCCCNCCCCCNCCCNCc2ccccc2)cc1 | 6.7 | Max increase (Plasmodium berghei [5]): 30%; Dose (Plasmodium berghei [3]): 30 mg/kg
19 | Clc1ccc(CNCCCNCCCCCCCNCCCNCc2ccc(Cl)cc2)cc1 | 1.4 | 
20 | Oc1ccc(CNCCCNCCCCCCCCNCCCNCc2ccc(O)cc2)cc1 | 5.7 | 
21 | C(CCCNCCCNCC1CCCCC1)CCCNCCCNCC1CCCCC1 | 1.8 | 

Row | SMILES | IC50 (Plasmodium falciparum) [µM] | other results
22 | CCCCNCCCNCCCCCCCCNCCCNCCCC | 30 | 
23 | c1ccc2c(CNCCCNCCCCCCCCNCCCNCc3cccc4ccccc34)cccc2c1 | 0.34 | 
24 | CC(NCCCNCCCCCCCNCCCNC(C)c1ccccc1)c1ccccc1 (stereo unspecified) | 4.8 | 
25 | CS(=O)(=O)c1ccc(CNCCCNCCCCCCCCNCCCNCc2ccc(S(C)(=O)=O)cc2)cc1 | 20 | 
26 | CCc1ccc(CNCCCNCCCCCCCNCCCNCc2ccc(CC)cc2)cc1.Cl.Cl.Cl.Cl | 1.8 | Dose (Plasmodium berghei [3]): 30 mg/kg
27 | CCc1ccc(CNCCCNCCCCCCCCNCCCNCc2ccc(CC)cc2)cc1 | 1.4 | 
28 | c1csc(CNCCCNCCCCCCCNCCCNCc2cccs2)c1 | 4.5 | 
29 | c1ccc(CNCCCCNCCCCCCCCNCCCCNCc2ccccc2)cc1 | 5.3 | 
30 | Cl.Cl.Cl.Cl.c1ccc(CNCCCNCCCCNCCCNCc2ccccc2)cc1 | 14 | Max increase (Plasmodium berghei [5]): 30%; Dose (Plasmodium berghei [3]): 30 mg/kg
31 | NCCCNCCCCCCCNCCCNCc1ccccc1 | 330 | 
32 | CSc1ccc(CNCCCNCCCCCCCNCCCNCc2ccc(SC)cc2)cc1 | 3 | 
33 | c1ccc(CNCCNCCCCCCCCCCNCCNCc2ccccc2)cc1 | 0.3 | 
34 | CC(CCNCCCCCCCNCCC(C)NCc1ccccc1)NCc1ccccc1.Cl.Cl.Cl.Cl (stereo unspecified) | 2.6 | Dose (Plasmodium berghei [3]): 100 mg/kg
35 | CSc1ccc(CNCCCNCCCCCCCCNCCCNCc2ccc(SC)cc2)cc1 | 0.6 | 
36 | Cl.Cl.Cl.Cl.c1ccc(CNCCCNCCCCCCCCNCCCNCc2ccccc2)cc1 | 0.8 | Cured (Plasmodium berghei [2]): 80%; Dose (Plasmodium berghei [4]): 10 mg/kg
37 | Cl.Cl.Cl.Cl.c1ccc(CNCCCNCCCCCCCCCCNCCCNCc2ccccc2)cc1 | 0.5 | Dose (Plasmodium berghei [1]): 3 mg/kg; Cured (Plasmodium berghei [2]): 40%
38 | NCCCNCCCCCCCNCCCN | 4300 | 
39 | c1ccc(CCCNCCCNCCCCCCCNCCCNCCCc2ccccc2)cc1 | 0.3 | 
40 | Cl.Cl.Cl.Cl.c1ccc(CNCCCNCCCCCCCCCCCCNCCCNCc2ccccc2)cc1 | 0.2 | Dose (Plasmodium berghei [1]): 10 mg/kg
41 | Oc1ccc(CNCCCNCCCCCCCNCCCNCc2ccc(O)cc2)cc1 | 27 | 
